Only some compounds are listed: those with a hit (about 1.7% of all), similar ones and a draw of the others.
Rpn11 block: inhibitors of human proteasome Rpn11; O00487; human 26S proteasome, Ub4-pepOG fluorescence polarization; 20S core pre-blocked with epoxomicin; inhibition, % at 20 µM; actives 0.59% (n = 360,000); AID 588493;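 active = inhibition at 20 µM, scaled to each plate's controls, above about 33%, limit read from the data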
Target sequence (O00487 whole entry, looked up): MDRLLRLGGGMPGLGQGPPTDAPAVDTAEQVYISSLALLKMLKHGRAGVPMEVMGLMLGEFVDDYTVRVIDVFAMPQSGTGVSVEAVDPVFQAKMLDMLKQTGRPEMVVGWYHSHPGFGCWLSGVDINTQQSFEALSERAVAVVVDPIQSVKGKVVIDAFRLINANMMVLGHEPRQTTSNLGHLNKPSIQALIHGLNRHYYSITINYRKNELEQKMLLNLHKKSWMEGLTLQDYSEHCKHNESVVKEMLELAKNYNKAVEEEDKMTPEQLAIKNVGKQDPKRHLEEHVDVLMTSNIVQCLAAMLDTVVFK
IDE cell inh: inhibits human insulin-degrading enzyme in HEK cells; actives 0.41% (n = 320,000); P14735; FAbetaB cleavage, fluorescence polarization; inhibition, % at 5.59 µM;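 active = percent inhibition above the average of all tested compounds plus 3 SD, set per screening campaign, cut at about 16% in these data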;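 also: IDE supplied by intact live HEK cells; FP after avidin binding of uncleaved biotin substrate so inhibition keeps polarization high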
HNF4A DNA FP: change in binding of human HNF4 alpha to DNA; HNF4a-FITC DNA binding, fluorescence polarization, 1 h; activity change, % at 10 µM; actives 0.3% (n = 360,000); in the data active = activity change above about 30%, passing the limit was not always enough
TPT1 inhibitor: blocks Candida albicans tRNA 2'-phosphotransferase; inhibition, % at 5 µM; AID 1962; actives 0.81% (n = 300,000); recombinant caTPT1, FP RNA substrate dephosphorylation;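 active = inhibition above the mean of all tested compounds plus 3 SD, set per screening campaign, cut at about 24% in these data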
IDE cell activ: boosts human insulin-degrading enzyme activity in HEK cells | P14735 | FAbeta-B cleavage, fluorescence polarization; 0% vehicle, 100% cell-free pure enzyme wells | activation, % at 5.96 µM | actives 0.073% (n = 340,000);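 active = activation above the mean of all tested compounds plus 3 SD, set per screening campaign, cut at about 17% in these data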
CSN deneddyl inh: inhibitors of human CSN-mediated cullin deneddylation; Q92905; Purified CSN, SCF-Nedd8-OG deneddylation, fluorescence polarization; inhibition, % at 12.5 µM; actives 0.38% (n = 360,000); AID 651999;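 active = pattern-corrected inhibition above about 35%, with an unprinted fluorescence ratio check between 0.5 and 1.5, limit read from the data, passing the limit was not always enough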
Target sequence (Q92905 whole entry, looked up, one chain of several): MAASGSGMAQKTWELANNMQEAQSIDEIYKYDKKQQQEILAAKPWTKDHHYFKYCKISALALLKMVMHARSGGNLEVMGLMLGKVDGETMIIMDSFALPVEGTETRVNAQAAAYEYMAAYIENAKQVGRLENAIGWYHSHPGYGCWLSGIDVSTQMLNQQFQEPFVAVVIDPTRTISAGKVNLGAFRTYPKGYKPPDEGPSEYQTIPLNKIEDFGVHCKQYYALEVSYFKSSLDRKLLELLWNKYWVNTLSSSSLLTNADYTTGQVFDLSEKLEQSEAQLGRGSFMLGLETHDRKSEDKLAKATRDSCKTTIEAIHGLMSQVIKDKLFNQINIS
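assay system = purified human Csn5 enzyme expressed in HEK293T cells | amount = 0.24 nM enzyme | buffer or medium = Tris/NaCl/DTT buffer, pH 7.5 | reagent = 10 nM SCFSkp2-Nedd8OG | compound = one concentration, 12.5 µM, 0.25% DMSO | times = 90 min reaction at room temperature | signal = FP | read-out basis = % inhibition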
Rpn11 confirm: Rpn11 inhibition confirmation, single concentration; actives 29% (n = 1,900); shares compounds with Rpn11 block; purified human 26S proteasome, Ub4-pepOG fluorescence polarization; proteasome pretreated with epoxomicin; inhibition, % at 20 µM
MMP-2 counter: MMP-2 (human) inhibition counter-screen | inhibition, % at 20 µM | AID 602330 | recombinant MMP-2, FRET peptide cleavage fluorescence | actives 4% (n = 1,900) | shares compounds with Rpn11 block;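 also: human MMP-2 activated beforehand with APMA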
Thrombin FP: counter-screen for RPN11 inhibitors: inhibition of bovine thrombin; bovine thrombin cleavage of Ub4-pepOG, fluorescence polarization; actives 13% (n = 1,900); inhibition, % at 20 µM; shares compounds with Rpn11 block;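 active = mean inhibition at least 40% at 20 µM, or signal 3 deviations below plate average, so some actives read negative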
Numbers stand for hits; ! = a repeat was not active. Rule as the data show it, unless noted: active = inhibition above about 40%; inactive = the rest.

What do the screens show for `O=C1c2cccc3cccc(c23)C(=O)N1c1ccc2ncccc2c1`?
Rpn11 block: 136; IDE cell inh: inactive; HNF4A DNA FP: inactive; TPT1 inhibitor: inactive; IDE cell activ: inactive; CSN deneddyl inh: inactive; Rpn11 confirm: 41; MMP-2 counter: inactive; Thrombin FP: inactive

How did CNS(=O)(=O)c1ccc2nc(NC(=O)/C=C/c3ccco3)sc2c1 do in these assays?
Rpn11 block: 57; IDE cell inh: inactive; HNF4A DNA FP: inactive; TPT1 inhibitor: inactive; IDE cell activ: inactive; CSN deneddyl inh: 56; Rpn11 confirm: inactive; MMP-2 counter: inactive; Thrombin FP: inactive

How did Cc1cccc(N2CCN(S(=O)(=O)c3cc4c(cc3Cl)NC(=O)CO4)CC2)c1C do in these assays?
Rpn11 block: 44; IDE cell inh: inactive; HNF4A DNA FP: inactive; TPT1 inhibitor: inactive; IDE cell activ: inactive; CSN deneddyl inh: inactive; Rpn11 confirm: inactive; MMP-2 counter: inactive; Thrombin FP: inactive

What do the screens show for `O=C(Nc1ccc(N2CCN(c3ncccc3C(F)(F)F)CC2)nc1)c1cccs1`?
Rpn11 block: inactive; IDE cell inh: inactive; HNF4A DNA FP: inactive; TPT1 inhibitor: inactive; IDE cell activ: inactive; CSN deneddyl inh: inactive

How did COc1ccccc1NC(=O)Nc1nc(CC(=O)Nc2cc(F)ccc2F)cs1 do in these assays?
Rpn11 block: 46; IDE cell inh: inactive; HNF4A DNA FP: inactive; TPT1 inhibitor: inactive; IDE cell activ: inactive; CSN deneddyl inh: inactive; Rpn11 confirm: inactive; MMP-2 counter: inactive; Thrombin FP: inactive

How did O=C(COc1ccc2c3c(c(=O)oc2c1)CCC3)Nc1ccc(CCO)cc1 do in these assays?
Rpn11 block: 45; IDE cell inh: inactive; HNF4A DNA FP: inactive; TPT1 inhibitor: inactive; IDE cell activ: inactive; CSN deneddyl inh: inactive; Rpn11 confirm: inactive; MMP-2 counter: inactive; Thrombin FP: inactive

What do the screens show for `COc1ccc(S(=O)(=O)Nc2cc(OC)c(NC(=O)c3ccco3)cc2OC)cc1`?
Rpn11 block: inactive; IDE cell inh: inactive; HNF4A DNA FP: inactive; TPT1 inhibitor: inactive; IDE cell activ: inactive; CSN deneddyl inh: inactive

How did CN(C)CCN(CC1CCCN(Cc2ccccc2F)C1)C(=O)c1ccc(Cl)cc1 (stereo not given) do in these assays?
Rpn11 block: inactive; IDE cell inh: inactive; HNF4A DNA FP: inactive; TPT1 inhibitor: inactive; IDE cell activ: inactive; CSN deneddyl inh: inactive

What do the screens show for `CCC(=O)NC(c1cccs1)c1cc([N+](=O)[O-])c2cccnc2c1O` (stereo not given)?
Rpn11 block: 40; IDE cell inh: inactive; HNF4A DNA FP: inactive; TPT1 inhibitor: inactive; IDE cell activ: inactive; CSN deneddyl inh: inactive; Rpn11 confirm: 48; MMP-2 counter: inactive; Thrombin FP: inactive

Results for O=C(Cn1c2ccccc2c(=O)c2ccccc21)N/N=C/c1cc([N+](=O)[O-])ccc1N1CCCCC1 ?
Rpn11 block: 58.8; IDE cell inh: inactive; HNF4A DNA FP: inactive; TPT1 inhibitor: inactive; IDE cell activ: inactive; CSN deneddyl inh: inactive; Rpn11 confirm: inactive; MMP-2 counter: inactive; Thrombin FP: inactive

Results for CCOC(=O)c1c(N)n(C2CC(C)(C)NC(C)(C)C2)c2nc3ccccc3nc12 ?
Rpn11 block: inactive; IDE cell inh: inactive; HNF4A DNA FP: inactive; TPT1 inhibitor: inactive; IDE cell activ: inactive; CSN deneddyl inh: inactive

Results for O=C(O)CC/C(=C/c1cccc(NC(=O)c2ccccc2Cl)c1)c1nc2ccccc2s1 ?
Rpn11 block: inactive; HNF4A DNA FP: inactive; IDE cell activ: inactive; CSN deneddyl inh: inactive

How did Cc1nnc(-c2cccc(Br)c2)c2cn(-c3ccccc3Cl)nc12 do in these assays?
Rpn11 block: 76; IDE cell inh: inactive; HNF4A DNA FP: inactive; TPT1 inhibitor: inactive; IDE cell activ: inactive; CSN deneddyl inh: inactive; Rpn11 confirm: inactive; MMP-2 counter: inactive; Thrombin FP: inactive

What do the screens show for `CN(C)C(=C(C#N)C#N)N1CCN(c2ccc(Cl)cc2)CC1`?
Rpn11 block: inactive; IDE cell inh: inactive; HNF4A DNA FP: inactive; TPT1 inhibitor: inactive; IDE cell activ: inactive; CSN deneddyl inh: inactive

What do the screens show for `COc1cc(-c2noc(CCC(=O)Nc3cccnc3)n2)cc(OC)c1OC`?
Rpn11 block: 36; IDE cell inh: inactive; HNF4A DNA FP: inactive; TPT1 inhibitor: inactive; IDE cell activ: inactive; CSN deneddyl inh: inactive; Rpn11 confirm: inactive; MMP-2 counter: inactive; Thrombin FP: inactive

How did C=CCn1cc(/C=N/NC(=O)COc2cccc3cccnc23)c2ccccc21 do in these assays?
Rpn11 block: 59; IDE cell inh: inactive; HNF4A DNA FP: inactive; TPT1 inhibitor: inactive; IDE cell activ: inactive; CSN deneddyl inh: inactive; Rpn11 confirm: 88; MMP-2 counter: inactive; Thrombin FP: 53

Results for CCOC(=O)C1CCCN(C(=O)c2cc3ccc(OC)cc3[nH]2)C1 (stereo not given) ?
Rpn11 block: inactive; HNF4A DNA FP: inactive; IDE cell activ: inactive; CSN deneddyl inh: inactive

Results for COc1cccc(/C=N/NC(=O)c2cccc3ccccc23)c1OC ?
Rpn11 block: 32; IDE cell inh: inactive; HNF4A DNA FP: inactive; TPT1 inhibitor: inactive; IDE cell activ: inactive; CSN deneddyl inh: inactive; Rpn11 confirm: inactive; MMP-2 counter: inactive; Thrombin FP: inactive

Results for Cc1ccc(C2C3C(=O)N(c4ccc(C)cc4)C(=O)C3N3CCCN23)cc1 (stereo not given) ?
Rpn11 block: inactive; IDE cell inh: inactive; HNF4A DNA FP: inactive; TPT1 inhibitor: inactive; IDE cell activ: inactive; CSN deneddyl inh: inactive

How did CC(C)Oc1ccc(S(=O)(=O)N2CCOCC2)cc1NC(=O)CSc1nnc(C2CC2)n1C do in these assays?
Rpn11 block: inactive; HNF4A DNA FP: inactive; CSN deneddyl inh: inactive

Results for NC(N)=N/N=C/c1ccc(Cl)c(Cl)c1 ?
Rpn11 block: inactive; IDE cell inh: inactive; HNF4A DNA FP: inactive; TPT1 inhibitor: inactive; CSN deneddyl inh: inactive

What do the screens show for `Nc1ccc(C(=O)N/N=C/c2ccc(N3CCOCC3)s2)cc1`?
Rpn11 block: inactive; IDE cell inh: inactive; HNF4A DNA FP: inactive; IDE cell activ: inactive; CSN deneddyl inh: inactive

How did O=C(COc1ccc2c3c(c(=O)oc2c1)CCC3)N1CCCC1 do in these assays?
Rpn11 block: inactive; IDE cell inh: inactive; HNF4A DNA FP: inactive; TPT1 inhibitor: inactive; IDE cell activ: inactive; CSN deneddyl inh: inactive

Screening results from PubChem BioAssay.
